The source of these data is PubChem BioAssay AID624306 (The Scripps Research Institute Molecular Screening Center, 2012).

The structures appear in SMILES notation. Active and inactive are the calls of the source.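 The calls were made as follows: active = inhibition of insulin-degrading enzyme persists after dilution, judged irreversible; inactive = inhibition lost or reduced after dilution, judged reversible.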

Sequence of Insulin-degrading enzyme (Homo sapiens) (P14735 whole entry, looked up): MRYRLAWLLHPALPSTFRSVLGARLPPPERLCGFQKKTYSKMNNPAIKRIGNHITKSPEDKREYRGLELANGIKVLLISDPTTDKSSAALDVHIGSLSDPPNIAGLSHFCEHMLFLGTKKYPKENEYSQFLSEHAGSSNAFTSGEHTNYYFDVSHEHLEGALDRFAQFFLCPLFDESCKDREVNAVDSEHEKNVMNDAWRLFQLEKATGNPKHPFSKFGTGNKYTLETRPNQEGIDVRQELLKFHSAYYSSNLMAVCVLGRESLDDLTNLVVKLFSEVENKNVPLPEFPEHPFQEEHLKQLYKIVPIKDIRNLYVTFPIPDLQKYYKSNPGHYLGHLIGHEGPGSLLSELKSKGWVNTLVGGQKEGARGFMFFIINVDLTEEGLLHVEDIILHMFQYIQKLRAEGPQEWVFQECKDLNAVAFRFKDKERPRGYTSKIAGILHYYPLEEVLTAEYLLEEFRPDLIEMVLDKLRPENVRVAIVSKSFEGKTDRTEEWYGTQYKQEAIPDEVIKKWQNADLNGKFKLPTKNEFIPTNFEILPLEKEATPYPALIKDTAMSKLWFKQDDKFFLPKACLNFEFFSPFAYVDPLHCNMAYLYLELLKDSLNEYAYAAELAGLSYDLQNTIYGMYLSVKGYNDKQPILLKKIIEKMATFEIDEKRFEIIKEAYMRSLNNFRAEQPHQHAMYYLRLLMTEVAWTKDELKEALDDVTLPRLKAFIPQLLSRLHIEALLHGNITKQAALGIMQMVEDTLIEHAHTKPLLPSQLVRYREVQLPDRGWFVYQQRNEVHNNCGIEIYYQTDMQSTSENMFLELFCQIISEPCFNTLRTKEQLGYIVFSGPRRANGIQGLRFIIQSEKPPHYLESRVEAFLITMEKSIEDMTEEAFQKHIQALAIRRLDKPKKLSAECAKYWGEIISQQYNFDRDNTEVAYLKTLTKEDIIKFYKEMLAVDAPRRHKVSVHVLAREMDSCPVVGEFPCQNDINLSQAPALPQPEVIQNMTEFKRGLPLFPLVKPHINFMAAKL

In this assay the target is Insulin-degrading enzyme (Homo sapiens) (UniProt P14735). In words: dilution reversibility, CF mutant IDE inhibitors – biochemical, cysteine-free mutant, FRET1 fluorogenic peptide, mechanism study for IDE inhibitor project, late-stage follow-up (AID 624306). Conditions: recombinant cysteine-free IDE, FRET1 fluorescence. In short, it runs like this:
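Test system: mutant insulin-degrading enzyme (IDE) / Quantity: mutant IDE at 1 nM in the well / Reagent: substrate 1 µM / Medium: HEPES pH 7.4 plus 0.1% BSA / Times: room-temperature reads every 2 min across 2 h / Technique: kinetic fluorescence, 335 nm excitation, 385 nm emission / Doses: compound series with top concentration 100 µM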
Consider `Clc1cccc(-c2nnc(SCc3nc4ccccc4[nH]3)n2Cc2ccco2)c1`, for which the result was inactive.

For the compound `O=C(Nc1cccc(C(F)(F)F)c1)c1csc(-c2ccncc2)n1`, the outcome was inactive.

As for `Cc1cccc(-c2nnc(SCc3nc4ccccc4[nH]3)n2Cc2ccco2)c1`, the result was inactive.

As for `COc1cc(/C=C2\SC(=S)N(NC(C)=O)C2=O)ccc1OC(=O)c1ccco1`, the result was inactive.

Take `COc1cccc(-c2nnc(SCc3nc4ccccc4[nH]3)n2Cc2ccco2)c1`: the result was inactive.

For the compound `COc1ccc(C(=O)N2CCN(C(=O)C3COc4ccccc4O3)CC2)cc1OC` (stereo not given), the outcome was inactive.

Consider `O=C(O)c1ccccc1NS(=O)(=O)c1cccc(-n2sc3ccccc3c2=O)c1`, for which the result was active.

As to `O=c1c2ccccc2sn1-c1cc(S(=O)(=O)N2CCOCC2)ccc1N1CCOCC1`, the result was active.

With `Cn1c(=O)c(C(=O)CN2CCCc3ccccc32)c(N)n(Cc2ccccc2)c1=O`, the outcome was inactive.

In the case of `Cc1c(CCC(=O)NCCCn2ccnc2)c(=O)oc2cc3oc4c(c3cc12)CCCC4`, the result was inactive.
